Shown are actives, neighbours in structure and some others; about 1% of the full set was active somewhere.
Arr AP2 block: inhibitors of human beta-arrestin and AP2 interaction; FITC-arrestin peptide / GST-AP2 beads, flow cytometry; AP2 beta2 appendage carries R879A mutation; inhibition, % at 10 µM; hit rate 0.31% among 340,000; AID 504490;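 active = inhibition above a set limit, near 3 SD of compounds lacking own fluorescence, cut at about 54% in these data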;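 note: plate controls were DMSO wells for no effect and 5 µM unlabelled arrestin peptide for full effect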
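Material – AP2 appendage R879A on GSH beads · Buffer or medium – PBS with 0.05% Tween 20 and 0.1% BSA · Probe or stimulus – fluorescein-tagged arrestin peptide at 50 nM final · Incubation – compound with beads 12 min RT, then probe 1 h RT · Detection – high-throughput flow cytometry of beads, ex 488, em 535 nm · Evaluation – percent response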
Fh CTSL1 inh: counter-screen for PFM18AAP inhibitors: inhibitors of F. hepatica cathepsin L1. recombinant F. hepatica cathepsin L1, Z-Leu-Arg-MCA fluorescence. inhibition, % at 5.96 µM. hit rate 0.49% among 300,000. AID 1906;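 active = inhibition above the mean of all tested compounds plus 3 SD, set per screening campaign, cut at about 17% in these data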;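 note: 0% = plate median of test compound wells and 100% = 1 µM Z-Phe-Ala-diazomethylketone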
Lipid droplet: hepatic lipid droplet formation modulation. AML12 mouse hepatocytes, oleate lipid droplets, BODIPY imaging. inhibition, % at 6.5 µM. hit rate 0.4% among 240,000. AID 1656;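 active = lipid droplet intensity inhibited by at least 50%, with more than 500 cells counted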
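Test system: AML12 hepatocytes (mouse); reagent: oleate loading, 100 µM; dosing: one dose, 6.5 µM compound; incubation: overnight exposure; signal: fluorescence imaging, 20x objective, two fields per well; read-out basis: % inhibition of corrected integrated BODIPY droplet signal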
p-CIP stab down: lowers stability of the mouse p/CIP coactivator protein; hit rate 0.01% among 290,000; F442A p/CIP-EGFP cells, EGFP fluorescence, 16 h; decrease of EGFP signal, % at 10 µM; Q05BA5;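 active = EGFP signal decrease of at least 30% at 10 µM or well 3 SD below plate mean, unless failing retest; inactive = the rest, including hits failing retest or dose response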
Target sequence (Q05BA5 1-1403): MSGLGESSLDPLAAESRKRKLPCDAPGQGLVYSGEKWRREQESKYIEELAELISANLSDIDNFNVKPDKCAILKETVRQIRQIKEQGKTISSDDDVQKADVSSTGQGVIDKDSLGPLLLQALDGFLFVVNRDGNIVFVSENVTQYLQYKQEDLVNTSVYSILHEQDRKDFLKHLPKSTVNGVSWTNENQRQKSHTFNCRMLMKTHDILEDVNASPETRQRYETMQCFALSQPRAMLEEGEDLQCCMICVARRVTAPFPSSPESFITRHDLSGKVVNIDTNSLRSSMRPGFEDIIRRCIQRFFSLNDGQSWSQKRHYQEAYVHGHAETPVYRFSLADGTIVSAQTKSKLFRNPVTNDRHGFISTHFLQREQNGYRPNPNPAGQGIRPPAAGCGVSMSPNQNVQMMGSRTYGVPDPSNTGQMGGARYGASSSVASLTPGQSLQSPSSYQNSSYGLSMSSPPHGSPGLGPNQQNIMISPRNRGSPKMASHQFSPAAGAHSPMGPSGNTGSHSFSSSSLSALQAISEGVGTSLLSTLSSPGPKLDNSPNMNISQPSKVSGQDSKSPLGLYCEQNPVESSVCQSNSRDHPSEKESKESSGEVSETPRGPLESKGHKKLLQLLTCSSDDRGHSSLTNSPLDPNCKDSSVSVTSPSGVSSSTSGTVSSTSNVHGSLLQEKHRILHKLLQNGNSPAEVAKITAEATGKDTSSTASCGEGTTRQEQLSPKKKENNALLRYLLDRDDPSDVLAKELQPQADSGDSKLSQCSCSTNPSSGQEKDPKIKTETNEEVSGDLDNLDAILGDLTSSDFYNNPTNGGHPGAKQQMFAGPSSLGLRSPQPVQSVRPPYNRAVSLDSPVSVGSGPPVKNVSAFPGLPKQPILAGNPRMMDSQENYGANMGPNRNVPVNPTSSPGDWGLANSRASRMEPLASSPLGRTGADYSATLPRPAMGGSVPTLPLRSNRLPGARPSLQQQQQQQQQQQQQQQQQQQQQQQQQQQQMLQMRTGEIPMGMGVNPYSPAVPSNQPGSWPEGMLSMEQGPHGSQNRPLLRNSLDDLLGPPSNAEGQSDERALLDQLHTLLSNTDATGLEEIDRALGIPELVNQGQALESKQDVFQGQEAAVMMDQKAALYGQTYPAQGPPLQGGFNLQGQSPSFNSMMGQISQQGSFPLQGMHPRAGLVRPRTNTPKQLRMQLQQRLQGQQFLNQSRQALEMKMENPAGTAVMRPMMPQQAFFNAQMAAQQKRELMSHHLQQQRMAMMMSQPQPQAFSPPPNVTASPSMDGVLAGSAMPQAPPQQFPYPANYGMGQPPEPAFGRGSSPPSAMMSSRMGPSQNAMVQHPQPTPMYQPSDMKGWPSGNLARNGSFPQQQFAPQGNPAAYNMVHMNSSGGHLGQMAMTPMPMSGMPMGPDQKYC
Lipid drop inh: confirmation of inhibitors of hepatic lipid droplet formation; shares compounds with Lipid droplet; AML12 mouse hepatocytes, BODIPY lipid droplet imaging; droplets induced with 100 µM oleic acid; inhibition, % at 5.2 µM; hit rate 65% among 870;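 active = inhibition of lipid droplet metric at least 50%, with more than 300 cells in each of four replicates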;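 note: plate controls were DMSO with oleic acid for no effect and 5 µM Triacsin-C for full effect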
AML12 tox img: AML12 hepatocyte cytotoxicity (counter-screen) | shares compounds with Lipid droplet | AML12 mouse hepatocytes, DAPI nuclear morphology cytotoxicity imaging; stronger effect = higher value; cells fed 100 µM oleate overnight | z-score at 5 µM | hit rate 3% among 870; in the data active = z-score above about 6.3;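 note: compound exposure lasted overnight at 37 °C before fixation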
AML12 tox ATP: AML12 hepatocyte cytotoxicity, confirmed. 530 tested, under 10 active. AML12 mouse hepatocyte viability, ATP luminescence; cells loaded with 100 µM oleic acid. cytotoxicity, % at 50 µM. shares compounds with Lipid droplet;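 active = cytotoxicity above 50% in each of four replicates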;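 note: compound exposure lasted overnight at 37 °C before the ATP read; 0% = DMSO-treated cells and 100% = wells with no cells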
Numbers without * were called inactive; . = not tested or not shown.

SMILES	Arr AP2 block	Fh CTSL1 inh	Lipid droplet	p-CIP stab down	Lipid drop inh	AML12 tox img	AML12 tox ATP
COC(=O)c1cccc2nc3c(C(C)O)cccc3nc12 (stereo not drawn)	5	87*	8	2	.	.	.
CCCC1O[C@@H]2C[C@H]3[C@@H]4CCC5=CC(=O)C=C[C@]5(C)[C@H]4[C@@H](O)C[C@]3(C)[C@]2(C(=O)CO)O1 (stereo partly drawn)	17	5	118*	2	113*	2.3	22
COc1ccc(CCNC(=O)CCCCC(=O)NCCc2ccc(OC)c(OC)c2)cc1OC	-1	-4	.	.	.	.	.
COc1cc(C(=O)NCC(=O)OCC(=O)Nc2nnc(-c3ccccc3)o2)cc(OC)c1OC	0	1	.	.	.	.	.
CC1=C(C(=O)NC2CCCc3c2cnn3-c2cccc(C)c2C)OCCO1 (stereo not drawn)	1	-14	63*	-8	105*	-0.5	16
COc1ccc(CN(C)C(=O)CNC(=O)Cc2cccc3ccccc23)c(OC)c1OC	-15	-1	53*	-7	82*	-0.31	16
CC(=O)N1CC=CC1(CC(C)C)C(=O)NCCc1c[nH]c2ccccc12 (stereo not drawn)	29	-2	-18	-9	.	.	.
O=C(NCc1ccccc1)C1(C(F)(F)F)C/C(=C/CCO)CCCO1 (stereo not drawn)	4	0	.	.	.	.	.
Cc1cc(OCC(=O)NCCO)ccc1Cl	10	-4	-3	3	.	.	.
O=C(NCc1nnc(SCC(=O)N2CCCCC2)o1)c1c(F)cccc1F	-9	0	8	-4	.	.	.
COc1ccc(CCN(C)C(=O)CNC(=O)Cc2cccc3ccccc23)cc1OC	-6	-2	13	-22	.	.	.
CCN(CC)S(=O)(=O)c1ccc2oc(C(=O)N3CCCCCC3)c(C)c2c1	19	-1	-9	38*	.	.	.
CCOC(=O)c1ccc(N2CCN(c3ccccc3F)CC2)c(NC(=O)Nc2ccccc2)c1	3	-2	52*	-5	100*	-0.15	-5
Cc1ccc(CN2CCN(Cc3cccn3-c3ccccn3)CC2CCO)cc1 (stereo not drawn)	2	-1	-5	4	.	.	.
CCOc1ccc(C(=O)OCC(=O)Nc2cc(C)on2)cc1OCC	30	-6	80*	-18	106*	-0.18	11
O=C(O)CCCC(=O)Nc1ccc(Br)cc1	1	-1	8	7	.	.	.
C/C(CC(=O)NC(C)(C)C)=N\NC(=O)c1ccccc1N	-3	0	13	7	.	.	.
Cc1ccc(S(=O)(=O)N2CCOCC2)cc1NC(=O)c1cc2ccccc2oc1=O	10	.	.	.	.	.	.
O=C(CSc1nc2ccccc2o1)Nc1nc(-c2ccccc2)c(-c2ccccc2)s1	4	-1	60*	7	96*	-0.048	-12
CCOC(=O)C(NC(=O)NCc1ccccc1)(OCC)C(F)(F)F (stereo not drawn)	6	-1	-1	-14	.	.	.
Cc1cccc(C)c1NC(=O)c1cccnc1	5	0	6	-1	.	.	.
O=C(O)c1cccc(NC2=C(N3CCOCC3)C(=O)c3ccccc3C2=O)c1	8	50*	1	-2	.	.	.
COc1cccc(NC(=O)CN(Cc2ccccc2)S(C)(=O)=O)c1	-4	1	50*	-1	43	-0.27	.
O=C1c2ccccc2S(=O)(=O)N1CC(O)Cn1ccc2ccccc21 (stereo not drawn)	-3	-1	7	-13	.	.	.
O=C(COC(=O)c1ccc(=O)n(Cc2ccccc2)n1)Nc1ccc2c(c1)OCCO2	6	19*	-10	-12	.	.	.
SMILES	Arr AP2 block	Fh CTSL1 inh	Lipid droplet	p-CIP stab down	Lipid drop inh	AML12 tox img	AML12 tox ATP
COc1ccc(C(=O)NC2CCCc3c2cnn3-c2cccc(C)c2C)o1 (stereo not drawn)	31	-3	50*	-8	88*	-0.19	7
COc1cccc(C(=O)NC2CCCc3c2cnn3-c2cc(C)cc(C)c2)c1 (stereo not drawn)	27	.	74*	-14	108*	-0.27	10
Cc1c(NC(=S)N/N=C/c2ccc(Br)cc2)c(=O)n(-c2ccccc2)n1C	3	5	13	-7	.	.	.
N=c1scc(-c2ccccc2)n1/N=C/c1ccco1	3	3	54*	-4	26	-0.56	.
O=C(O)c1ccccc1OCCOc1ccccc1	11	0	26	-5	.	.	.
Cc1ccc(C(=O)N/N=C2\CCSC2)cc1[N+](=O)[O-]	-4	1	-5	6	.	.	.
CCOC(=O)C(NC(=O)c1ccccc1)(OCc1ccccc1)C(F)(F)F (stereo not drawn)	5	8	54*	-6	66*	-0.86	15
O=C(/C=C/Nc1ccc(F)cc1)c1ccc(Br)cc1	7	0	-10	10	.	.	.
CCOc1ccc(CCNC(=O)c2ccc3ccccc3n2)cc1OCC	-11	4	78*	5	107*	-0.78	22
CC(=O)Nc1cccc(OCC(=O)NC(C)c2ccc3ccccc3c2)c1 (stereo not drawn)	-7	8	68*	-4	38	0.15	.
CCOc1ccc(CCNC(=O)c2nccnc2C(=O)O)cc1OCC	-3	-3	4	2	.	.	.
O=C(NC1CCCCC1)N(CCO)Cc1cc2cc3c(cc2[nH]c1=O)OCCO3	8	2	6	-5	.	.	.
Cc1nc2nc(-c3ccc(Cl)cc3)nn2c(C)c1Cl	.	0	.	2	.	.	.
COc1ccc(NC(=O)CNC(=O)N2CC(=O)Nc3ccccc32)cc1OC	-2	2	13	1	.	.	.
O=C(Nc1nc(-c2cccs2)c(-c2cccs2)s1)C1CCCC1	5	.	54*	3	94*	-0.48	.
CCCc1cc(N2CCOCC2)n2nc(C)c(-c3ccccc3)c2n1	7	5	64*	-5	96*	0.76	-2
CC(C)c1onc(C(=O)N(C)C2CCCCC2)c1[N+](=O)[O-]	-9	1	-7	5	.	.	.
Cc1cc2nn(-c3ccc(Cl)cc3)nc2cc1N	44	4	62*	11	73*	0.24	49
CCOC(=O)c1ccc(NC(=O)CN(Cc2ccc(Cl)cc2)S(C)(=O)=O)cc1	3	3	50*	-2	76*	-0.59	2
Cc1ccc(C(C(=O)NC2CCCCC2)N(C(=O)c2csnn2)C2CCCC2)o1 (stereo not drawn)	4	0	52*	-4	81*	-0.24	13
Cc1ccc(-n2c(=O)c3c4c(sc3n3c(=S)[nH]nc23)CCC4)cc1	-41	2	-1	-5	.	.	.
